In ChEMBL document CHEMBL1145894, “Anti-herpes simplex virus activity of substituted 1-hydroxyacridones” (J Med Chem, 2003):
Blank lines part the entries; values can stand above or below the compound they belong to. The source made the active and inactive calls. The rule behind the calls is not given here.

Key:
Human alphaherpesvirus 2 [1] = experiment: Inhibitory activity against HSV-2 in vero cells; format: functional, herpes simplex virus; conditions: Human alphaherpesvirus 2, Vero; read-out: ED50 (the source's name)
How it was run: (§1)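 Plaque-elimination assay. Cells were infected with 50–100 PFU of HSV-1 (KOS) or HSV-2 (186 or plaque-purified 186 stocks, 333, G) and adsorbed for 1 h, then overlaid with 0.5% FCS medium ± compound, in duplicate. After 2 days, wells were crystal-violet stained and plaques counted by eye; ED50 was taken from a sigmoidal nonlinear fit.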

Vero = experiment: In vitro cytotoxic concentration in vero cells.; format: functional; conditions: Chlorocebus sabaeus
How it was run: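 Vero cell replication was measured by sulforhodamine B dye binding after 2 days of continuous compound exposure. CC50 is the concentration giving 50% inhibition relative to untreated control, calculated by nonlinear regression with a sigmoidal fit to dose-response data.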

Human alphaherpesvirus 1 [2] = experiment: Inhibitory activity against HSV-1 in vero cells; format: functional, herpes simplex virus; conditions: Human alphaherpesvirus 1, Vero; read-out: ED50 (the source's name); how it was run: as §1
[3] = Therapeutic index (vero CC50/ED50) against HSV-1; conditions: herpes simplex virus, Vero cells; read-out: TI
How it was run: (§2)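 Selectivity (TI) was calculated as Vero CC50 (SRB assay, 2 days continuous treatment) divided by plaque-reduction ED50 against the given HSV strain in Vero cells, using 50–100 PFU inoculum and a 2-day incubation.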

[4] = Therapeutic index (vero CC50/ED50) against HSV-2; NA= not active; conditions: herpes simplex virus; how it was run: as §2
Human alphaherpesvirus 2 [5] = experiment: Inhibitory activity against HSV-2 in vero cells; NA= not active, at 50 uM no toxicity; format: functional, organism-based; conditions: herpes simplex virus; how it was run: as §1
[6] = Therapeutic index (vero CC50/ED50) against HSV-2; conditions: herpes simplex virus, Vero cells; read-out: TI; how it was run: as §2
Human alphaherpesvirus 2 [7] = experiment: Inhibitory activity against HSV-2 in vero cells; NA= not active; format: functional, organism-based; conditions: herpes simplex virus; how it was run: as §1
Human alphaherpesvirus 1 [8] = experiment: Inhibitory activity against HSV-1 in vero cells; NA= not active; format: functional, organism-based; conditions: herpes simplex virus; how it was run: as §1
Human alphaherpesvirus 1 [9] = experiment: Inhibitory activity against HSV-1 in vero cells; NA= not active at 100 uM; format: functional, organism-based; conditions: herpes simplex virus; how it was run: as §1
[10] = Therapeutic index against HSV-2 (186, c2); conditions: herpes simplex virus; read-out: TI; how it was run: as §2
[11] = Therapeutic index against HSV-1 (KOS); conditions: herpes simplex virus; read-out: TI; how it was run: as §2
[12] = Therapeutic index against HSV-2 (G); conditions: herpes simplex virus; read-out: TI; how it was run: as §2
herpes simplex virus [13] = experiment: Anti-HSV activity against HSV-2 (186, c2) strain; format: functional; how it was run: as §1
herpes simplex virus [14] = experiment: Anti-HSV activity against HSV-1 (KOS) strain; format: functional; how it was run: as §1
herpes simplex virus [15] = experiment: Anti-HSV activity against HSV-2 (186, c4) strain; format: functional; how it was run: as §1
herpes simplex virus [16] = experiment: Anti-HSV activity against HSV-2 (G) strain; format: functional; how it was run: as §1
herpes simplex virus [17] = experiment: Anti-HSV activity against HSV-2 (186) strain; format: functional; how it was run: as §1
[18] = Therapeutic index against HSV-2 (186, c4); conditions: herpes simplex virus; read-out: TI; how it was run: as §2
[19] = Therapeutic index against HSV-2 (333); conditions: herpes simplex virus; read-out: TI; how it was run: as §2
herpes simplex virus [20] = experiment: Anti-HSV activity against HSV-2 (333) strain; format: functional; how it was run: as §1

SMILES: O=c1c2cccc(Cl)c2[nH]c2cc(O)cc(O)c12
- EC50 (Human alphaherpesvirus 2 [1]): > 30 µM
- CC50 (Vero): 60 µM
- EC50 (Human alphaherpesvirus 1 [2]): 4 µM
- selectivity ratio [3]: 13
- TI [4]: Not Active

SMILES: COc1cc(O)c2c(O)c3cccnc3nc2c1
- CC50 (Vero): 5.5 µM
- ED50 (Human alphaherpesvirus 2 [5]): inactive

SMILES: Cc1cccc2c(O)c3c(O)cc(O)cc3nc12
- EC50 (Human alphaherpesvirus 2 [1]): 15 µM
- CC50 (Vero): 32 µM
- selectivity ratio [6]: 2.1
- EC50 (Human alphaherpesvirus 1 [2]): 8 µM
- selectivity ratio [3]: 4

SMILES: Cc1cc(O)c2c(=O)c3cccc(Cl)c3[nH]c2c1
- CC50 (Vero): 13 µM
- ED50 (Human alphaherpesvirus 2 [7]): inactive
- ED50 (Human alphaherpesvirus 1 [8]): inactive

SMILES: O=c1c2cccc(Cl)c2[nH]c2cc3ccccc3c(O)c12
- CC50 (Vero): > 100 µM
- ED50 (Human alphaherpesvirus 1 [9]): inactive

SMILES: Nc1nc2c(ncn2COCCO)c(=O)[nH]1 [ACYCLOVIR]
- EC50 (Human alphaherpesvirus 2 [1]): 2.5 µM
- CC50 (Vero): > 400 µM
- selectivity ratio [6]: > 160
- EC50 (Human alphaherpesvirus 1 [2]): 0.5 µM
- selectivity ratio [3]: > 800

SMILES: O=c1c2c(O)cc(O)cc2[nH]c2cccc(Cl)c12
- CC50 (Vero): 70 µM
- EC50 (Human alphaherpesvirus 1 [2]): 10 µM
- selectivity ratio [3]: 7

SMILES: O=c1c2ccccc2[nH]c2cc(O)cc(O)c12
- CC50 (Vero): 68 µM
- EC50 (Human alphaherpesvirus 1 [2]): 45 µM
- selectivity ratio [3]: 1.5

SMILES: O=C(O)CP(=O)(O)O [FOSFONET]
- CC50 (Vero): 3500 µM
- EC50 (Human alphaherpesvirus 1 [2]): 240 µM
- selectivity ratio [3]: 29

SMILES: O=c1c2cc(Cl)ccc2[nH]c2cc(O)cc(O)c12
- EC50 (Human alphaherpesvirus 2 [1]): 15 µM
- CC50 (Vero): 52 µM
- selectivity ratio [6]: 3.5
- EC50 (Human alphaherpesvirus 1 [2]): 16 µM
- selectivity ratio [3]: 3.5

SMILES: O=c1c2ccc(Cl)cc2[nH]c2cc(O)cc(O)c12
- CC50 (Vero): 29 µM
- EC50 (Human alphaherpesvirus 1 [2]): 10 µM
- selectivity ratio [3]: 3
- TI [4]: Not Active

SMILES: COc1cccc2c(O)c3c(O)cc(O)cc3nc12
- EC50 (Human alphaherpesvirus 2 [1]): 0.6 µM
- CC50 (Vero): 30 µM
- selectivity ratio [10]: 50
- selectivity ratio [11]: 14
- selectivity ratio [12]: 60
- ED50 (herpes simplex virus [13]): 0.6 µM
- selectivity ratio [6]: 50
- ED50 (herpes simplex virus [14]): 2.2 µM
- ED50 (herpes simplex virus [15]): 1.2 µM
- ED50 (herpes simplex virus [16]): 0.5 µM
- ED50 (herpes simplex virus [17]): 0.6 µM
- selectivity ratio [18]: 25
- EC50 (Human alphaherpesvirus 1 [2]): 2.2 µM
- selectivity ratio [19]: 43
- ED50 (herpes simplex virus [20]): 0.7 µM
- selectivity ratio [3]: 13

Now from value to compound, other results behind:

- EC50 (Human alphaherpesvirus 2 [1]): > 30 µM
- EC50 (Human alphaherpesvirus 1 [2]): > 50 µM
SMILES: Cn1c2cc(O)cc(O)c2c(=O)c2cccc(Cl)c21
- CC50 (Vero): 50 µM

- EC50 (Human alphaherpesvirus 2 [1]): > 50 µM
SMILES: COc1cc(O)c2c(O)c3cccc(OC)c3nc2c1
- CC50 (Vero): > 50 µM

- EC50 (Human alphaherpesvirus 1 [2]): 44 µM
SMILES: Cc1cccc2nc3cc(O)cc(O)c3c(O)c12
- CC50 (Vero): 60 µM
- selectivity ratio [3]: 1.4

- EC50 (Human alphaherpesvirus 1 [2]): > 50 µM
SMILES: COc1cc(O)c2c(=O)c3cccc(Cl)c3[nH]c2c1
- CC50 (Vero): > 100 µM
- ED50 (Human alphaherpesvirus 2 [7]): inactive

- EC50 (Human alphaherpesvirus 2 [1]): 20 µM
- EC50 (Human alphaherpesvirus 1 [2]): 12 µM
SMILES: Oc1cc(O)c2c(O)c3cc(Cl)cc(Cl)c3nc2c1
- CC50 (Vero): > 100 µM
- selectivity ratio [6]: > 8.3
- selectivity ratio [3]: > 5

- EC50 (Human alphaherpesvirus 2 [1]): > 10 µM
SMILES: COc1cc(O)c2c(O)c3cc(OC)ccc3nc2c1
- CC50 (Vero): > 50 µM

- EC50 (Human alphaherpesvirus 1 [2]): 15 µM
SMILES: Oc1cc(O)c2c(O)c3cc(O)ccc3nc2c1
- CC50 (Vero): 40 µM
- selectivity ratio [3]: 2.7

- EC50 (Human alphaherpesvirus 2 [1]): > 50 µM
- EC50 (Human alphaherpesvirus 1 [2]): > 100 µM
SMILES: COc1cc(O)c2c(=O)c3cccc(Cl)c3n(C)c2c1
- CC50 (Vero): > 100 µM

- EC50 (Human alphaherpesvirus 2 [1]): < 10 µM
SMILES: COc1cc(O)c2c(O)c3cc(O)ccc3nc2c1
- CC50 (Vero): 25 µM
